SENP8 block-1: inhibitors of human SENP8 protease. AID 602440. inhibition, % at 20 µM. actives 0.64% (n = 360,000). Q96LD8. recombinant SENP8, Nedd8 substrate fluorescence; in the data active = inhibition mostly above about 40%, no sharp cut-off; inactive = mostly below about 27%
SENP8 block-2: blocks the human protease SENP8; Q96LD8; purified SENP8, Z-RLRGG-aminoluciferin cleavage, luminescence; inhibition, % at 10 µM; actives 1.2% (n = 330,000); in the data active = inhibition above about 50%
SENP6 block: SENP6 protease inhibition; Q9GZR1; Recombinant SENP6 catalytic domain, aminoluciferin luminescence; AID 2599; inhibition, % at 10 µM; actives 1.8% (n = 330,000);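 active = inhibition above about 50% at the single tested dose, limit read from the data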;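 note: plate controls were DMSO wells with enzyme for no effect and DMSO wells lacking enzyme for full effect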
SENP7 block: SENP7 protease inhibition; Q9BQF6; inhibition, % at 5 µM; actives 1.5% (n = 330,000); AID 434973; recombinant SENP7, Z-RLRGG-aminoluciferin luminescence, 40 min;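 active = inhibition above about 50% at the single test dose, limit read from the data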;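 note: plate controls were DMSO with enzyme for no effect and no enzyme buffer wells for full effect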
Target sequence (Q9BQF6 706-1050 limits assumed): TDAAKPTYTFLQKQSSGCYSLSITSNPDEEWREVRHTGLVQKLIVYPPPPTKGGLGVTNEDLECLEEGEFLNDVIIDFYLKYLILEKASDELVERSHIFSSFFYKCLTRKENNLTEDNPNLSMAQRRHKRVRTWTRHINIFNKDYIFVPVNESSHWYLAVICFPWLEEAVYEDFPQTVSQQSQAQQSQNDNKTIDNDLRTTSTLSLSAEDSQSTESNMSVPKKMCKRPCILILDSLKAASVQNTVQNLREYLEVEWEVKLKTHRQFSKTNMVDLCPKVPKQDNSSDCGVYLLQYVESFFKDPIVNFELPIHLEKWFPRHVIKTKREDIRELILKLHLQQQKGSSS
SENP1 FRET inh: blocks the human SENP1 SUMO protease catalytic domain; Q9P0U3; recombinant SENP1 catalytic domain, CyPet-SUMO1-YPet FRET cleavage; inhibition, % at 10 µM; actives 0.21% (n = 360,000); AID 624204;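 active = inhibition at least 30% at 10 µM, raw YFP signal under a set limit, fluorescence ratio 0.5 to 1.5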;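 note: 0% = enzyme with DMSO and 100% = no enzyme wells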
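Assay system: hSENP1 catalytic domain, recombinant. Amount: SENP1 enzyme, 20 pM final. Schedule: 50 min reaction, RT, dark. Technique: FRET, CFP and YFP emission. Control set: no-enzyme wells low, DMSO-plus-enzyme wells high control.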
SENP8 confirm: human SENP8 inhibition, confirmed | shares compounds with SENP7 block | Recombinant SENP8, Z-RLRGG-aminoluciferin luminescence, 60 min | inhibition, % at 12.5 µM | actives 40% (n = 6,200);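 active = mean inhibition across replicates above about 50%, limit read from the data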
SENP6 conf: confirmation of human SENP6 protease inhibitors; shares compounds with SENP7 block; recombinant SENP6, Z-RLRGG-aminoluciferin luminescence; inhibition, % at 12.5 µM; actives 58% (n = 6,200)
SENP7 confirm: confirmation of human SENP7 protease inhibitors | shares compounds with SENP7 block | recombinant SENP7, Z-RLRGG-aminoluciferin luminescence, 40 min | inhibition, % at 12.5 µM | actives 69% (n = 6,200) | AID 488917
Casp3 select: inhibits human caspase-3 in SENP selectivity test | actives 60% (n = 6,200) | inhibition, % at 12.5 µM | shares compounds with SENP7 block | purified caspase-3, Z-DEVD-aminoluciferin luminescence, 60 min;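 active = mean inhibition above about 50%, limit read from the data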;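 note: plate controls were enzyme with DMSO for no effect and wells without caspase-3 for full effect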
Target sequence (P42574 28-227 limits assumed): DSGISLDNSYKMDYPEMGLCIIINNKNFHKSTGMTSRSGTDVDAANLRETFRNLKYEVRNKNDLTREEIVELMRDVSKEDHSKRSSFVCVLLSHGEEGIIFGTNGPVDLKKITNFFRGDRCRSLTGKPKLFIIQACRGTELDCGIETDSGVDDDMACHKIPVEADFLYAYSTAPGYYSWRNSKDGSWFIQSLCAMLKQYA
Luc interf: luminescence interference (SENP counter-screen). inhibition, % at 12.5 µM. shares compounds with SENP7 block. Pre-incubated SENP8/Z-RLRGG-aminoluciferin, luciferase luminescence interference. actives 39% (n = 6,200);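 active = mean inhibition above about 50% when retested at one dose, limit read from the data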;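 note: plate controls were DMSO wells with completed reaction for no effect and substrate without enzyme for full effect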
* = called active by the depositor; / = not tested or not shown. This is a sample that favours compounds with a hit; in the whole collection about 2.5% have one here.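 Rule for the calls, unless noted: active = mean inhibition above about 50% in the one-dose retest (limit read from the data); inactive = the rest.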

SMILES | SENP8 block-1 | SENP8 block-2 | SENP6 block | SENP7 block | SENP1 FRET inh | SENP8 confirm | SENP6 conf | SENP7 confirm | Casp3 select | Luc interf
O=C(CCc1ccccc1)Nc1ccc(NC(=O)c2ccco2)cc1 | 5 | 10 | 10 | 1 | 1 | / | / | / | / | /
CCOC(=O)c1cc(-c2ccc(C)o2)n[nH]1 | 15 | 2 | -39 | 7 | -3 | / | / | / | / | /
Clc1ccc(OCc2nc(-c3ccncc3)no2)c(Cl)c1 | 19 | 5 | 55* | 25 | -2 | 34 | 25 | 65* | 26 | 42
C[C@]1(CC/C(=C/CO)CO)[C@H](CO)CC[C@@]23COC(=O)C2=CCC[C@@H]31 | 17 | 8 | -3 | -6 | 1 | / | / | / | / | /
O=C(C1CC12CCCC2)N1CCC(CO)(Cc2ccccc2Cl)CC1 (centres undefined) | 18 | -12 | -13 | -10 | 2 | / | / | / | / | /
CCCCCn1c(-c2ccco2)nc2nc3ccccc3nc21 | -482 | -12 | -6 | -1 | -36 | / | / | / | / | /
CSc1ccccc1NC(=O)Nc1cccc(Cl)c1 | 3 | 67* | 83* | 80* | 2 | 83* | 80* | 95* | 53* | 73*
Cc1cccc(C(=O)Nc2scc(-c3ccc(Br)cc3)c2C(=O)O)c1 | -28 | 72* | 39 | 7 | 0 | 21 | 54* | 28 | 24 | 10
O=C(C1CCOCC1)N1CCCC(N2CCN(c3ccc(F)cc3)CC2)C1 (centres undefined) | 4 | -5 | -3 | -13 | 0 | / | / | / | / | /
CC(=O)Nc1ccc(C(=O)COC(=O)c2cc(C)oc2C)c(F)c1 | -14 | -5 | -6 | -5 | -3 | / | / | / | / | /
Cc1oc2ccc(OCc3ccccc3F)cc2c1C(=O)O | 13 | 53* | 77* | 24 | 0 | 61* | 57* | 83* | 74* | 69*
COc1cccc(/C=N/Nc2snc(SC)c2C#N)c1O | -255 | 96* | 99* | 96* | -25 | 95* | 98* | 100* | 94* | 79*
Cc1nnsc1C(=O)N/N=C/c1ccc(OC(F)(F)F)cc1 | -9 | 4 | -21 | 55* | 1 | 16 | 17 | 28 | 24 | 11
O=C(Nc1sc2c(c1C(=O)O)CCC2)c1ccc(F)cc1 | -84 | 81* | 87* | 45 | 1 | 89* | 90* | 95* | 91* | 58*
COc1ccc(NC(=O)c2ccc3c(c2)N(C)CCS3)cc1 | -396 | 2 | 15 | 15 | -1 | / | / | / | / | /
COc1cccc(C(=O)Oc2ccc(/C=N/Nc3ccc(C(=O)O)cc3)cc2OC)c1 | -121 | 31 | 52* | 4 | 1 | 57* | 50 | 66* | 13 | 34
CCC(=O)Nc1cnc(NC(=O)c2cccc(F)c2)cc1C | 12 | 18 | 58* | 59* | -2 | 43 | 41 | 78* | 83* | 45
c1ccc2[nH]c(SCc3ccc(-c4nnco4)cc3)nc2c1 | 36 | 45 | 72* | 71* | 0 | 64* | 61* | 88* | 81* | 75*
Cc1ccc(-c2cc(C(F)(F)F)c(C#N)c(=O)[nH]2)cc1 | -438 | 68* | 76* | 21 | -105 | 65* | 66* | 57* | 61* | 49
COc1cccc(CNC(=O)c2cc(=O)[nH]c3ccc(S(=O)(=O)N4CCOCC4)cc23)c1 | -74 | 8 | 3 | -5 | 1 | / | / | / | / | /
CN(C)c1ccc(/C=c2\sc3n(c2=O)CCCN=3)cc1 | -14 | 74* | 87* | 68* | -18 | 87* | 84* | 95* | 85* | 76*
O=C(N=Nc1c(O)[nH]c2ccccc12)c1ccco1 | 20 | 24 | 60* | 62* | 2 | 49 | 46 | 83* | 80* | 33
Cc1nn(-c2ccccc2)c(Cl)c1/C=N/NC(=O)c1[nH]ncc1Br | 9 | 92* | 92* | 95* | -2 | 8 | 94* | 102* | 95* | 20
Cc1ccccc1OCc1nc2ccccc2[nH]1 | 1 | 68* | 80* | 86* | 1 | 72* | 72* | 92* | 86* | 62*
CCCn1c(SC(C)C(=O)N2CCOCC2)nc2ccc(Br)cc2c1=O (centres undefined) | 8 | -10 | -32 | 4 | 1 | / | / | / | / | /
SMILES | SENP8 block-1 | SENP8 block-2 | SENP6 block | SENP7 block | SENP1 FRET inh | SENP8 confirm | SENP6 conf | SENP7 confirm | Casp3 select | Luc interf
COc1ccc(C(=O)Nc2nnc(C(F)(F)F)s2)cc1 | -32 | 16 | 61* | 19 | 2 | 33 | 31 | 64* | 64* | 27
CC1=NN(c2ccccc2)C(=O)/C1=C\c1cn(C)c2ccccc12 | 26 | 0 | -10 | 6 | 5 | / | / | / | / | /
O=C(O)c1ccc2c(c1)OCCCO2 | 18 | -3 | -13 | -3 | 2 | / | / | / | / | /
O=c1c(-c2nn[nH]n2)coc2ccc(Cl)cc12 | -1 | -4 | 0 | -7 | -2 | / | / | / | / | /
COc1ccc(C(=O)Nc2nnc(-c3ccccc3)s2)cc1 | -118 | -7 | -16 | 10 | -2 | / | / | / | / | /
COc1ccccc1CNCCS(=O)(=O)NN1CCOCC1 | 14 | / | / | -9 | 0 | / | / | / | / | /
O=C(N/N=C/c1cccs1)c1cnccn1 | 24 | -4 | 5 | 7 | 1 | / | / | / | / | /
O=C(Nc1ccc(Cl)c(Cl)c1)c1ccc2c(c1)OCO2 | 17 | 77* | 80* | 72* | 0 | 19 | 77* | 96* | 65* | 9
COc1ccc(OC)c(C(O)c2ncc(-c3ccc(C(F)(F)F)cc3)[nH]2)c1 (centres undefined) | 8 | / | / | / | 1 | / | / | / | / | /
O=C(O)/C(=C\c1cccc(OCc2ccccc2)c1)c1ccc(F)cc1 | 0 | -9 | -4 | -10 | 0 | / | / | / | / | /
O=C(O)c1ccccc1NS(=O)(=O)c1ccc(NN=Cc2ccc(F)cc2)c([N+](=O)[O-])c1 | 29 | 8 | 33 | 3 | 3 | / | / | / | / | /
O=C(N/N=C/c1c(O)ccc2ccccc12)c1[nH]ncc1Br | -40 | 18 | 51* | 19 | -25 | 33 | 41 | 77* | 28 | 48
CCOC(=O)c1c(-c2ccco2)csc1NC(=O)COC(=O)c1cnc(C)cn1 | -13 | -3 | -6 | 3 | -1 | / | / | / | / | /
CSc1nc(N2CCOCC2)nc2ccc(C)cc12 | -488 | 0 | -1 | -6 | -104 | / | / | / | / | /
CCN=c1scc(-c2ccc(F)cc2)n1/N=C/c1ccccn1 | -11 | 0 | 7 | 4 | -38 | / | / | / | / | /
CC1CCN(CCCNC(=O)C2CCN(S(=O)(=O)N3CCCCC3)CC2)CC1 | 8 | -5 | -16 | -3 | 2 | / | / | / | / | /
